Experimental findings from ChEMBL document CHEMBL1806456, “Chemistry of ecteinascidins. Part 3: preparation of 2'-N-acyl derivatives of ecteinascidin 770 and evaluation of cytotoxicity” (Bioorg Med Chem, 2011) are described below.

Holding throughout (type): functional, cell-based
For one experiment, the system named is HCT-116. Put plainly: Cytotoxicity against human HCT116 cells after 4 days by MTT assay. The conditions noted are these: HCT-116, 96 h. An outline of the steps: (§1)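 Cells seeded as single-cell suspension, 2 × 10³ cells/well, onto serially diluted compounds in microplates; cultured 4 d. Viable cells counted with a cell counting kit. IC50 taken as concentration giving 50% growth inhibition relative to untreated control.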

In another experiment the test system is QG-56. Kind of experiment: Cytotoxicity against human QG56 cells after 4 days by MTT assay. The conditions noted are these: QG-56, 96 h. An outline of the steps:
as §1

The subject of a further experiment is DU-145. Put plainly: Cytotoxicity against human DU145 cells after 4 days by MTT assay. The conditions noted are these: DU-145, 96 h. An outline of the steps:
as §1

pIC50: −log10 of the molar value. Where only a bound is given, the exact number is not on record here.

Consider `C=CCOc1cc2c(cc1OC)[C@@]1(CS[C@@H]3c4c(OC(C)=O)c(C)c5c(c4[C@@H](COC1=O)N1[C@@H]3[C@H]3c4c(cc(C)c(OC)c4O)C[C@@H]([C@@H]1C#N)N3C)OCO5)NCC2`, for which the pIC50 was 8.62 with HCT-116, 7.92 in the experiment on QG-56 and 8.15 in the experiment with DU-145.
The corresponding values for `C=CCOc1cc2c(cc1OC)[C@@]1(CS[C@@H]3c4c(OC(C)=O)c(C)c5c(c4[C@@H](COC1=O)N1[C@@H]3[C@H]3c4c(cc(C)c(OC)c4OCC=C)C[C@@H]([C@@H]1C#N)N3C)OCO5)N(CC=C)CC2` are 6.21, below 6.00 and below 6.00.
The corresponding values for `C=CCN1CCc2cc(O)c(OC)cc2[C@@]12CS[C@@H]1c3c(OC(C)=O)c(C)c4c(c3[C@@H](COC2=O)N2[C@@H]1[C@H]1c3c(cc(C)c(OC)c3O)C[C@@H]([C@@H]2C#N)N1C)OCO4` are 9.30, 8.74 and 8.92.
The like results for `C=CCOc1cc2c(cc1OC)[C@@]1(CS[C@@H]3c4c(OC(C)=O)c(C)c5c(c4[C@@H](COC1=O)N1[C@@H]3[C@H]3c4c(cc(C)c(OC)c4OCC=C)C[C@@H]([C@@H]1C#N)N3C)OCO5)N(C(=O)c1ccccc1)CC2` were, in that order, 6.72, 6.16 and 6.27.
With `C=CCOc1cc2c(cc1OC)[C@@]1(CS[C@@H]3c4c(OC(C)=O)c(C)c5c(c4[C@@H](COC1=O)N1[C@@H]3[C@H]3c4c(cc(C)c(OC)c4OCC=C)C[C@@H]([C@@H]1C#N)N3C)OCO5)N(C(=O)c1ccc([N+](=O)[O-])cc1)CC2`, the pIC50 with HCT-116 was 6.59; in the experiment on QG-56, 6.10; in the experiment on DU-145, 6.23.
The like results for `C=CCOc1cc2c(cc1OC)[C@@]1(CS[C@@H]3c4c(OC(C)=O)c(C)c5c(c4[C@@H](COC1=O)N1[C@@H]3[C@H]3c4c(cc(C)c(OC)c4OCC=C)C[C@@H]([C@@H]1C#N)N3C)OCO5)N(C(=O)c1cccc([N+](=O)[O-])c1)CC2` were, in that order, 6.74, 6.28 and 6.57.
With `C=CCOc1cc2c(cc1OC)[C@@]1(CS[C@@H]3c4c(OC(C)=O)c(C)c5c(c4[C@@H](COC1=O)N1[C@@H]3[C@H]3c4c(cc(C)c(OC)c4OCC=C)C[C@@H]([C@@H]1C#N)N3C)OCO5)N(C(=O)c1ccncc1)CC2`, the pIC50 with HCT-116 was 6.55; in the experiment with QG-56 it was 6.10; in the experiment on DU-145, 6.23.
On to `C=CCOc1cc2c(cc1OC)[C@@]1(CS[C@@H]3c4c(OC(C)=O)c(C)c5c(c4[C@@H](COC1=O)N1[C@@H]3[C@H]3c4c(cc(C)c(OC)c4OCC=C)C[C@@H]([C@@H]1C#N)N3C)OCO5)N(C(=O)c1cccnc1)CC2`, for which the pIC50 in the experiment on HCT-116 was 6.41; with QG-56 it was below 6.00; in the experiment on DU-145, 6.17.
The like results for `C=CCOc1cc2c(cc1OC)[C@@]1(CS[C@@H]3c4c(OC(C)=O)c(C)c5c(c4[C@@H](COC1=O)N1[C@@H]3[C@H]3c4c(cc(C)c(OC)c4OCC=C)C[C@@H]([C@@H]1C#N)N3C)OCO5)N(C(=O)c1ccnc3ccccc13)CC2` were, in that order, 6.51, 6.38 and 6.38.
The corresponding values for `C=CCOc1cc2c(cc1OC)[C@@]1(CS[C@@H]3c4c(OC(C)=O)c(C)c5c(c4[C@@H](COC1=O)N1[C@@H]3[C@H]3c4c(cc(C)c(OC)c4OCC=C)C[C@@H]([C@@H]1C#N)N3C)OCO5)N(C(=O)c1cccc3ncccc13)CC2` are 6.49, 6.19 and 6.26.
The like results for `C=CCOc1cc2c(cc1OC)[C@@]1(CS[C@@H]3c4c(OC(C)=O)c(C)c5c(c4[C@@H](COC1=O)N1[C@@H]3[C@H]3c4c(cc(C)c(OC)c4OCC=C)C[C@@H]([C@@H]1C#N)N3C)OCO5)N(C(=O)c1ccc3ncccc3c1)CC2` were, in that order, 6.82, 6.59 and 6.74.
On to `C=CCOc1cc2c(cc1OC)[C@@]1(CS[C@@H]3c4c(OC(C)=O)c(C)c5c(c4[C@@H](COC1=O)N1[C@@H]3[C@H]3c4c(cc(C)c(OC)c4OCC=C)C[C@@H]([C@@H]1C#N)N3C)OCO5)N(C(=O)c1ccc(Br)cc1)CC2`, for which the pIC50 in the experiment with HCT-116 is 6.32; in the experiment with QG-56 it was below 6.00; with DU-145, 6.14.
Consider `C=CCOc1cc2c(cc1OC)[C@@]1(CS[C@@H]3c4c(OC(C)=O)c(C)c5c(c4[C@@H](COC1=O)N1[C@@H]3[C@H]3c4c(cc(C)c(OC)c4OCC=C)C[C@@H]([C@@H]1C#N)N3C)OCO5)N(C(=O)c1ccccc1Br)CC2`, for which the pIC50 with HCT-116, with QG-56 and with DU-145 was below 6.00 each time.
Turning to `COc1cc2c(cc1O)CCN(C(=O)c1ccccc1)[C@]21CS[C@@H]2c3c(OC(C)=O)c(C)c4c(c3[C@@H](COC1=O)N1[C@@H]2[C@H]2c3c(cc(C)c(OC)c3O)C[C@@H]([C@@H]1C#N)N2C)OCO4`, the pIC50 in the experiment with HCT-116 was 9.43; in the experiment with QG-56 it was 9.00; with DU-145 it was 8.96.
The like results for `COc1cc2c(cc1O)CCN(C(=O)c1ccc([N+](=O)[O-])cc1)[C@]21CS[C@@H]2c3c(OC(C)=O)c(C)c4c(c3[C@@H](COC1=O)N1[C@@H]2[C@H]2c3c(cc(C)c(OC)c3O)C[C@@H]([C@@H]1C#N)N2C)OCO4` were, in that order, 9.42, 8.96 and 9.00.
`COc1cc2c(cc1O)CCN(C(=O)c1cccc([N+](=O)[O-])c1)[C@]21CS[C@@H]2c3c(OC(C)=O)c(C)c4c(c3[C@@H](COC1=O)N1[C@@H]2[C@H]2c3c(cc(C)c(OC)c3O)C[C@@H]([C@@H]1C#N)N2C)OCO4`: the pIC50 was 9.85 in the experiment with HCT-116, 9.37 in the experiment on QG-56 and 9.14 in the experiment with DU-145.
The corresponding values for `COc1cc2c(cc1O)CCN(C(=O)c1ccncc1)[C@]21CS[C@@H]2c3c(OC(C)=O)c(C)c4c(c3[C@@H](COC1=O)N1[C@@H]2[C@H]2c3c(cc(C)c(OC)c3O)C[C@@H]([C@@H]1C#N)N2C)OCO4` are 10.35, 9.70 and 9.52.
The like results for `COc1cc2c(cc1O)CCN(C(=O)c1cccnc1)[C@]21CS[C@@H]2c3c(OC(C)=O)c(C)c4c(c3[C@@H](COC1=O)N1[C@@H]2[C@H]2c3c(cc(C)c(OC)c3O)C[C@@H]([C@@H]1C#N)N2C)OCO4` were, in that order, 9.89, 9.40 and 9.14.
Turning to `COc1cc2c(cc1O)CCN(C(=O)c1ccnc3ccccc13)[C@]21CS[C@@H]2c3c(OC(C)=O)c(C)c4c(c3[C@@H](COC1=O)N1[C@@H]2[C@H]2c3c(cc(C)c(OC)c3O)C[C@@H]([C@@H]1C#N)N2C)OCO4`, the pIC50 was 10.17 with HCT-116, 9.64 in the experiment with QG-56 and 9.80 with DU-145.
As for `COc1cc2c(cc1O)CCN(C(=O)c1cccc3ncccc13)[C@]21CS[C@@H]2c3c(OC(C)=O)c(C)c4c(c3[C@@H](COC1=O)N1[C@@H]2[C@H]2c3c(cc(C)c(OC)c3O)C[C@@H]([C@@H]1C#N)N2C)OCO4`, the pIC50 in the experiment with HCT-116 is 10.07; in the experiment on QG-56, 9.44; in the experiment on DU-145 it was 9.04.
The like results for `COc1cc2c(cc1O)CCN(C(=O)c1ccc3ncccc3c1)[C@]21CS[C@@H]2c3c(OC(C)=O)c(C)c4c(c3[C@@H](COC1=O)N1[C@@H]2[C@H]2c3c(cc(C)c(OC)c3O)C[C@@H]([C@@H]1C#N)N2C)OCO4` were, in that order, 10.35, 9.80 and 10.37.
As for `C=CCOc1cc2c(cc1OC)[C@@]1(CS[C@@H]3c4c(OC(C)=O)c(C)c5c(c4[C@@H](COC1=O)N1[C@@H]3[C@H]3c4c(cc(C)c(OC)c4OCC=C)C[C@@H]([C@@H]1C#N)N3C)OCO5)N(C(=O)/C=C/c1ccccc1)CC2`, the results for the pIC50 in the experiment with HCT-116, in the experiment on QG-56 and in the experiment on DU-145 were 6.20, below 6.00 and below 6.00, respectively.
As to `C=CCOc1cc2c(cc1OC)[C@@]1(CS[C@@H]3c4c(OC(C)=O)c(C)c5c(c4[C@@H](COC1=O)N1[C@@H]3[C@H]3c4c(cc(C)c(OC)c4OCC=C)C[C@@H]([C@@H]1C#N)N3C)OCO5)N(C(=O)/C=C/c1ccc([N+](=O)[O-])cc1)CC2`, the values for the pIC50 in the experiment on HCT-116, with QG-56 and with DU-145 were 6.28, 5.07 and 5.12, respectively.
Take `COc1cc2c(cc1O)CCN(C(=O)/C=C/c1ccccc1)[C@]21CS[C@@H]2c3c(OC(C)=O)c(C)c4c(c3[C@@H](COC1=O)N1[C@@H]2[C@H]2c3c(cc(C)c(OC)c3O)C[C@@H]([C@@H]1C#N)N2C)OCO4`: the pIC50 in the experiment on HCT-116 was 10.28; in the experiment with QG-56, 9.48; in the experiment with DU-145, 9.62.
The corresponding values for `COc1cc2c(cc1O)CCN(C(=O)/C=C/c1ccc([N+](=O)[O-])cc1)[C@]21CS[C@@H]2c3c(OC(C)=O)c(C)c4c(c3[C@@H](COC1=O)N1[C@@H]2[C@H]2c3c(cc(C)c(OC)c3O)C[C@@H]([C@@H]1C#N)N2C)OCO4` are 9.22, 8.62 and 9.09.
Turning to `C=CCOc1c(OC)c(C)cc2c1[C@@H]1[C@@H]3[C@@H]4SC[C@]5(C(=O)OC[C@H](c6c7c(c(C)c(OC(C)=O)c64)OCO7)N3[C@@H](C#N)[C@H](C2)N1C)c1cc(OC)c(O)cc1CCN5C(=O)/C=C/c1ccc([N+](=O)[O-])cc1`, the negative-log IC50 (pIC50) with HCT-116 is 8.57; in the experiment on QG-56, 8.01; in the experiment on DU-145, 8.30.
